Source: PubChem (SRMLSC)
Shown is part of a subset that was picked to be rich in hits.
PTEN del growth: growth suppression of PTEN-null HCT116, primary screen, cell-based, CellTiter-Glo | HCT116 PTEN-null viability, 60 h; stronger effect = lower value | viability, % at 10 µM | 140,000 compounds, 1.2% hits | AID 827, 2007;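 active = viability at or below a set limit, 4 SD under the median of all tested compounds, cut at about 3.7% in these data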;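 note: PTEN knockout HCT116 line with beta catenin targeted HCT116 as companion control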
H69AR inhibit: proliferation blockers of H69AR lung cancer cells, primary screen, cell-based, human, 86K library | viability, % at 10 µM | H69AR lung tumor viability, ATP luminescence, 72 h; stronger effect = lower value | AID 598, 2007 | 85,000 compounds, 6% hits;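 active = viability at or below 40%; inactive = viability above 40%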;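 note: multidrug resistant small cell line overexpressing MRP-1 efflux transporter; 100% = mean luminescence of untreated control wells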
HCT116 bCat-KO: primary screen for growth suppressors in beta-catenin knockout HCT116 cells (colon tumor, human) | HCT116 beta-catenin knockout viability, CellTiter-Glo, 60 h; stronger effect = lower value | viability, % at 10 µM | 140,000 compounds, 1.5% hits | AID 818, 2007;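 active = viability at or under a set limit, the compound median less 4 SD, cut at about 6% in these data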;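 note: 0% = Hyamine 1622 control at 20 µM and 100% = untreated cell control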
HUVEC inhibit: inhibitors of HUVEC proliferation, primary screen, cell-based, 384-well | 86,000 compounds, 1.1% hits | CellTiter-Glo luminescence, 72 h; stronger effect = lower value | viability, % at 10 µM (by protocol);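 active = viability at or below 30%; inactive = viability above 30%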;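 note: 100% = median luminescence of DMSO-only cell control wells on each plate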
Fibroblast inh: antiproliferative effect on LL 47 fibroblasts – human, LL 47 cells, CellTiter-Glo luminescence, primary screen. LL 47 human lung fibroblast viability, ATP luminescence; stronger effect = lower value. viability, % at 10 µM. 85,000 compounds, 1.1% hits. AID 719, 2007;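 active = viability at or below 50% in the single dose screen; inactive = viability above 50%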;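 note: compound exposure lasted 72 h before the ATP readout; 100% = median luminescence of untreated cell-only wells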
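Material: human LL 47 lung fibroblast cells; quantity: 1,150 cells/well; medium: IMEM plus 15% FBS; doses: 0.1% DMSO in all compound wells; timing: overnight attachment after seeding, then 72 h compound exposure at 37 °C; detection: CellTiter-Glo luminescence; measure: % viability of median cell-only signal; controls: cell-only wells, no compound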
Numbers without * were called inactive; nt = no result shown.

SMILES | PTEN del growth | H69AR inhibit | HCT116 bCat-KO | HUVEC inhibit | Fibroblast inh
Cc1ccccc1OCc1nc2ccccc2c(=O)n1/N=C/c1cn[nH]c1-c1ccc(Br)cc1 | 2.7* | nt | 19 | nt | nt
CCCn1c(CC)nc([N+](=O)[O-])c1Sc1ccc(F)cc1 | 58 | nt | 63 | nt | nt
C/C=C/C(=O)OCC(=O)Nc1ccc(OC)c(Cl)c1 | 110 | nt | 89 | nt | nt
Cc1c(C(=O)Nc2ccc(F)cc2)oc2ccc(S(=O)(=O)N3CCC4(CC3)OCCO4)cc12 | 39 | 33* | 47 | 67 | 90
CC(C)CCn1c(SCC(N)=O)nc2c1c(=O)n(C)c(=O)n2C | 93 | 39* | 92 | 100 | 93
Cc1ccc(NC(=O)CSc2nnc(-c3cccnc3)n2-c2ccc(C)cc2)cc1 | 89 | 27* | 91 | 79 | 98
CCOC(=O)N1CCC(NC(=O)c2ccc3c(c2)N(Cc2ccc(C)cc2)CCS3)CC1 | 78 | 38* | 70 | 68 | 75
CCN(Cc1cc2cc(OC)ccc2[nH]c1=O)C(=O)c1ccncc1 | 97 | 88 | 105 | 85 | 96
CCn1ncc(C2=NOC(C(=O)NCC(C)C)C2)c1C (stereo not drawn) | 86 | 98 | 89 | 95 | 105
Cc1c(C(=O)Nc2cnccn2)oc2ccccc12 | 42 | 38* | 46 | 80 | 83
O=C(c1ccco1)N1C2C=CC(C2)C1(C(F)(F)F)C(F)(F)F (stereo not drawn) | 98 | 94 | 99 | 97 | 105
COc1ccc(-n2ncc3c(NCc4ccc5c(c4)OCO5)ncnc32)cc1 | 86 | 6.2* | 88 | 66 | 68
CCN(CC)CCCN1CC(O)=C(c2nc3ccccc3s2)C1=N | 97 | 87 | 95 | 79 | 89
COCCOC(=O)C1=C(C)Nc2ncnn2C1c1ccccc1 (stereo not drawn) | 96 | nt | 102 | 90 | 109
C=CCn1c(SCc2nc3ccccc3c(=O)[nH]2)nnc1-c1cc2cc(Cl)ccc2o1 | 76 | 17* | 70 | 65 | 92
COc1cc2nc(C3CC3)n(NC(=O)c3ccc(F)cc3)c(=O)c2cc1OC | 106 | 79 | 93 | 110 | 94
O=C(Nc1ccc(Oc2cccc3ccccc23)cc1)c1ccco1 | 77 | 95 | 73 | 91 | 100
Cc1ccc2c(c1)N(CCC(=O)NCc1ccco1)C(=O)CO2 | 100 | 102 | 99 | 110 | 109
C=CCn1c(SCC(=O)Nc2cc(C)on2)nc2sc3c(c2c1=O)CCCC3 | 67 | nt | 75 | nt | nt
O=C(/C=C/c1ccccc1)c1ccccn1 | 4 | nt | 5.7* | nt | nt
O=C(CN1C(=O)COc2ccccc21)N1CCc2ccccc2C1 | 80 | 108 | 72 | 84 | 3.1*
O=C(CC(Nc1ccc(F)cc1)c1ccccc1)c1ccccc1 (stereo not drawn) | 3.4* | nt | 8 | nt | nt
COc1cc2[nH]c3c(N4CCN(c5ccccn5)CC4)ncnc3c2cc1OC | 2.7* | 24* | 7 | 45 | 69
O=C(COc1ccc(Cl)cc1)Nc1ccccc1C(=O)NCc1ccco1 | 63 | 51 | 67 | 70 | 37*
Cc1cccc(NC(=O)/C=C/c2ccc([N+](=O)[O-])s2)c1 | 1.1* | nt | 2.8* | nt | nt
SMILES | PTEN del growth | H69AR inhibit | HCT116 bCat-KO | HUVEC inhibit | Fibroblast inh
CCOC(=O)C1=C(O)C(=O)N(c2ccc(S(N)(=O)=O)cc2)C1c1ccc(Cl)cc1 (stereo not drawn) | 97 | 105 | 92 | 99 | 103
CCOC(=O)N1CCC(NC(=O)c2cc(C(=O)NC3CCCC3)ccc2CO)CC1 | 93 | 102 | 90 | 113 | 88
Cn1c(CCNC(=O)c2cccs2)nnc1SCC(=O)Nc1nc(-c2ccccc2)cs1 | 91 | 83 | 97 | 81 | 101
COCCN(CCOC)S(=O)(=O)c1ccc(C(=O)Nc2nc(C)c(C(C)=O)s2)cc1 | 94 | nt | 86 | nt | nt
C=CCN1C(c2ccc(OCC)cc2)=CS/C1=C(\C#N)c1nnc2n1CCCCC2 | 66 | 34* | 60 | 68 | 100
CCOC(=O)C(C)n1cnc2c(cnn2-c2ccc(Cl)cc2)c1=O (stereo not drawn) | 97 | 86 | 87 | 100 | 102
O=C(CSc1nnc(-c2cccs2)n1-c1ccccc1)c1ccc2c(c1)OCCO2 | nt | 17* | nt | 34 | 77
Cc1cc(C)n(CC(O)CN2c3ccccc3Sc3ccccc32)n1 (stereo not drawn) | 66 | 75 | 88 | 60 | 85
O=C(Nc1ccc(-c2nc3ccc(NC(=O)c4cccs4)cc3[nH]2)cc1)c1cccs1 | 89 | 3.1* | 76 | 4.1* | 41*
Cc1[nH]c2ccccc2c1C1(O)C(=O)N(C(C)C)c2ccccc21 (stereo not drawn) | 95 | 47 | 95 | 92 | 91
COCCN(C(=O)CCl)C(C(=O)NC1CCCCC1)c1ccccc1C (stereo not drawn) | 3.2* | nt | 5.2* | nt | nt
C=CCn1c(SCC(=O)NCc2ccc3c(c2)OCO3)nc2scc(-c3ccccc3)c2c1=O | 79 | 66 | 78 | 83 | 102
COc1cc2c(cc1OC)-c1c(OC)c(OC)cc3ccnc(c13)C2=O | 6 | nt | 13 | nt | nt
CCOC(=O)c1cc2c(=O)n3cccc(C)c3nc2n(Cc2ccco2)c1=NC(=O)c1ccccc1 | 57 | 25* | 35 | 79 | 96
CC(C)(C)OC(=O)[C@H]1[C@H](c2ccc([N+](=O)[O-])cc2)C2(C(=O)c3ccccc3C2=O)C2c3ccccc3C=NN21 (stereo partly drawn) | 48 | nt | 48 | nt | nt
Cc1cc(=O)oc2cc(OCC(=O)N3c4ccccc4CC3C)ccc12 (stereo not drawn) | 19 | 24* | 19 | 57 | 62
Cn1nc(CC(=O)N2CCN(c3ccccc3)CC2)c2ccccc2c1=O | 90 | 92 | 94 | 93 | 89
COc1ccccc1-n1nc(C(=O)Nc2ccc3c(c2)OCO3)c2ccccc2c1=O | 81 | 42 | 81 | 74 | 85
CCOC(=O)c1ccc(N=c2sc(C(=O)OC)cc(=O)n2-c2ccc(C(=O)OCC)cc2)cc1 | 4 | nt | 3.3* | nt | nt
Cc1ccc2sc(NNC(=O)c3cc(-c4cccs4)nc4ccccc34)nc2c1C | 4 | nt | 4.8* | nt | nt
CC1(C)CC(=O)C2=C(C1)OC(N)=C(C#N)C2c1cn(-c2ccccc2)nc1-c1ccc(F)cc1 (stereo not drawn) | 11 | nt | 18 | nt | nt
Cc1sc(NC(=O)c2ccc(Br)s2)c(C(N)=O)c1C | 85 | 50 | 84 | 94 | 84
Cc1ccc(N(CC(=O)NCCSc2nc3ccccc3s2)S(=O)(=O)c2ccccc2)c(C)c1 | 45 | nt | 57 | nt | nt
Cc1ccc2c(c1)C(O)(c1c(C)[nH]c3ccccc13)C(=O)N2 (stereo not drawn) | 73 | 82 | 83 | 88 | 91
COC(=O)C1=C(C)N(c2ccc(C(=O)OC)cc2)C(=O)C1 | 77 | 104 | 83 | 105 | 103
COc1cc2c3c(c1)-c1c(sn(-c4cc(OC)ccc4OC)c1=S)C(C)(C)N3C(=O)C2=O | 1.2* | 3.9* | 2.4* | 51 | 101
